We go through 22 molecules from ChEMBL document CHEMBL1153936, “Synthesis and pharmacological evaluation of (2-oxaadamant-1-yl)amines” (Bioorg Med Chem, 2009).

pIC50: −log10 of the molar value. The source made the active and inactive calls. The calls are words filed in the database; no cut-off is given here.

The test system of assay [1] is Trypanosoma brucei. Briefly: Antitrypanosomal activity against Trypanosoma brucei 427 assessed as parasite growth inhibition after 48 hrs. It is filed as functional, organism-based. Particulars: Trypanosoma brucei, 427, 48 h.
The nature of assay [2]: Antagonist activity against glutamate receptor in rat cerebellar granule neurons assessed as inhibition of glutamate-induced increase in intracellular calcium level by Fura-2 AM dye based fluorimetry. Format: functional, cell-based. Put shortly: (§1)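 Primary cerebellar granule neurons were grown on poly-L-lysine-coated glass coverslips and used after 7–14 days in vitro. Cells were loaded with 6 μM Fura-2 AM for 45 min. Fluorometry was done in Locke-Hepes buffer at 37 °C with mild agitation, recorded over 1200 s. Cells were stimulated with NMDA or glutamate at 100 μM plus 10 μM glycine. Test compound was then added at cumulative rising concentrations. IC50 came from variable-slope nonlinear regression of % inhibition. Values are means ± SEM, n ≥ 3 separate experiments on three culture batches.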

Another assay deals with Glutamate NMDA receptor. Description: Antagonist activity against NMDA receptor in rat cerebellar granule neurons assessed as inhibition of NMDA -induced increase in intracellular calcium level by Fura-2 AM dye based fluorimetry. It is filed as functional, cell-based. Summed up: as §1
For assay [3], the system named is Trypanosoma brucei. Briefly: Antitrypanosomal activity against Trypanosoma brucei 427 assessed as parasite growth inhibition up to 5 mg/mL after 48 hrs. Format: functional, organism-based.
Assay [4] has as its system Vesicular stomatitis virus. Description: Antiviral activity against Vesicular stomatitis virus assessed as inhibition of viral replication. It is filed as functional, organism-based. Summed up:
(§2)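 Cell-culture virus replication assay. Inhibition of virus-induced effects and compound cytotoxicity were scored by microscopic examination and confirmed by colorimetric MTS cell-viability readout.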

The test system of another assay is Feline coronavirus. Briefly: Antiviral activity against Feline coronavirus assessed as inhibition of viral replication. It is filed as functional, organism-based. Put shortly:
(§3)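 Cell-culture virus replication assays. Inhibition of viral replication and compound cytotoxicity were scored by microscopic examination, then confirmed by a colorimetric MTS cell viability assay.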

The test system of another assay is Vaccinia virus. Description: Antiviral activity against Vaccinia virus assessed as inhibition of viral replication. It is filed as functional, organism-based. Particulars: Orthopoxvirus vaccinia. Put shortly: as §2
A further assay has as its system Human alphaherpesvirus 2. Description: Antiviral activity against HSV2 assessed as inhibition of viral replication. It is filed as functional, organism-based. Put shortly:
as §3

A further assay deals with Punta Toro virus. Briefly: Antiviral activity against Punta Toro virus assessed as inhibition of viral replication. Format: functional, organism-based. Summed up:
as §3

A further assay deals with Sindbis virus. Description: Antiviral activity against Sindbis virus assessed as inhibition of viral replication. Format: functional, organism-based. Put shortly:
as §3

The next assay has as its system Influenza A virus H3N2. Briefly: Antiviral activity against Influenza A virus (A/Hong Kong/7/1987(H3N2)) assessed as inhibition of viral replication. It is filed as functional, organism-based. Put shortly: as §2
The subject of assay [5] is Mammalian orthoreovirus 1. Description: Antiviral activity against Reovirus 1 assessed as inhibition of viral replication. It is filed as functional, organism-based. Put shortly: as §3
The subject of another assay is Influenza A virus. Description: Antiviral activity against Influenza A virus (A/Puerto Rico/8/34(H1N1)) assessed as inhibition of viral replication. Particulars: A/Puerto Rico/8/1934(H1N1). Format: functional, organism-based. Put shortly: as §2
For another assay, the system named is Influenza B virus. Description: Antiviral activity against Influenza B virus (B/Hong Kong/05/1972) assessed as inhibition of viral replication. It is filed as functional, organism-based. Put shortly:
as §2

Another assay deals with Human alphaherpesvirus 1. Description: Antiviral activity against HSV1 assessed as inhibition of viral replication. It is filed as functional, organism-based. Summed up:
as §3

A further assay relates to Coxsackievirus B4. Description: Antiviral activity against Coxsackievirus B4 assessed as inhibition of viral replication. Format: functional, organism-based. Put shortly: as §3
Assay [6] has as its system Respiratory syncytial virus. Briefly: Antiviral activity against Respiratory syncytial virus assessed as inhibition of viral replication. It is filed as functional, organism-based. Summed up:
as §3

Another assay relates to Human respirovirus 3. Briefly: Antiviral activity against parainfluenza virus 3 assessed as inhibition of viral replication. It is filed as functional, organism-based. Put shortly: as §3

Take `CCC12CC3CC(C1)CC(N(C)C)(C3)O2`: the figures for the pIC50 (with Trypanosoma brucei [1]; in assay [2]; on Glutamate NMDA receptor) were 4.96, 3.97 and 4.26, respectively. The IC90 – broadly, the concentration needed for an effect of 90% – with Trypanosoma brucei [1] was 15.5 µM.
For `CCN(CC)C12CC3CC(CC(CC)(C3)O1)C2`, the negative logarithm of the IC50 (pIC50) (commonly the negative decadic logarithm of the IC50, by convention in mol/L) in [2] is 4.66; at Glutamate NMDA receptor, 4.85.
Consider `NC12CC3CC(CC(C3)O1)C2`, for which the outcome (with Trypanosoma brucei [3]; in assay [4]; with Feline coronavirus; in the assay with Vaccinia virus; in the assay with Human alphaherpesvirus 2; in the assay with Punta Toro virus) was inactive. For the same molecule, the result (in the assay on Sindbis virus; in the assay on Influenza A virus H3N2; in assay [5]; with Influenza A virus; in the assay on Influenza B virus; with Human alphaherpesvirus 1) was inactive. The result (in the assay on Coxsackievirus B4; in [6]; in the assay on Human respirovirus 3) was inactive. For the same molecule, the pIC50 is under 3.30 in assay [2] and under 3.70 at Glutamate NMDA receptor.
Regarding `c1ccc(CNC23CC4CC(CC(C4)O2)C3)cc1`, the outcome (in the assay with Trypanosoma brucei [3]; in assay [4]; with Feline coronavirus; in the assay on Vaccinia virus; with Human alphaherpesvirus 2; in the assay with Punta Toro virus) was inactive. Besides, the result (in the assay with Sindbis virus; in the assay with Influenza A virus H3N2; in assay [5]; in the assay with Influenza A virus; in the assay on Influenza B virus; in the assay with Human alphaherpesvirus 1) was inactive. Moreover, the result (with Coxsackievirus B4; in assay [6]; in the assay on Human respirovirus 3) was inactive. Moreover, the pIC50 in [2] was under 3.30; on Glutamate NMDA receptor, under 3.70.
For the molecule `CCC12CC3CC(C1)CC(NCc1ccccc1)(C3)O2`, the pIC50 is under 3.30 in assay [2] and under 3.70 at Glutamate NMDA receptor.
`CC12CC3CC(C1)CC(N)(C3)O2`: the pIC50 is under 3.30 in assay [2] and under 3.70 on Glutamate NMDA receptor.
Consider `CCC12CC3CC(CC(N)(C3)O1)C2`, for which the pIC50 is 3.65 in assay [2] and 4.08 on Glutamate NMDA receptor.
As for `NC12CC3CC(CC(C3)C1)C2` [AMANTADINE], the pIC50 in the assay on Trypanosoma brucei [1] is under 3.89.
For `CC12CC3CC(C1)CC(NN)(C3)O2`, the negative-log IC50 (pIC50) in [2] was under 3.30; on Glutamate NMDA receptor, under 3.70.
For the molecule `NC12CC3CC(C1)CC(c1ccccc1)(C3)O2`, the outcome (in assay [4]; in the assay on Feline coronavirus; in the assay with Vaccinia virus; in the assay on Human alphaherpesvirus 2; in the assay with Punta Toro virus; with Sindbis virus) was inactive. Also, the outcome (in the assay with Influenza A virus H3N2; in [5]; in the assay on Influenza A virus; in the assay with Influenza B virus; with Human alphaherpesvirus 1; in the assay with Coxsackievirus B4) was inactive. Moreover, the result (in [6]; in the assay on Human respirovirus 3) was inactive. Moreover, the pIC50 in assay [2] is 3.46; on Glutamate NMDA receptor it was 3.65.
On to `CCC12CC3CC(C1)CC(NC)(C3)O2`, for which the outcome (in [4]; in the assay with Feline coronavirus; with Vaccinia virus; in the assay with Human alphaherpesvirus 2; in the assay with Punta Toro virus; in the assay on Sindbis virus) was inactive. Besides, the outcome (in the assay with Influenza A virus H3N2; in assay [5]; in the assay with Influenza A virus; with Influenza B virus; in the assay with Human alphaherpesvirus 1; in the assay on Coxsackievirus B4) was inactive. In addition, the outcome (in [6]; in the assay on Human respirovirus 3) was inactive. The pIC50 is 3.97 in assay [2] and 4.49 on Glutamate NMDA receptor.
`CN(C)C12CC3CC(CC(C)(C3)O1)C2`: the pIC50 is 5.40 with Trypanosoma brucei [1], under 3.30 in assay [2] and under 3.70 on Glutamate NMDA receptor. Besides, in the assay on Trypanosoma brucei [1], the concentration for an effect of 90% (IC90) amounted to 6.82 µM.
`CNC12CC3CC(CC(C3)O1)C2`: the outcome (with Trypanosoma brucei [3]; in assay [4]; with Feline coronavirus; in the assay on Vaccinia virus; in the assay with Human alphaherpesvirus 2; in the assay on Punta Toro virus) was inactive. Moreover, the outcome (in the assay on Sindbis virus; with Influenza A virus H3N2; in assay [5]; in the assay on Influenza A virus; in the assay on Influenza B virus; in the assay with Human alphaherpesvirus 1) was inactive. Besides, the result (with Coxsackievirus B4; in assay [6]; in the assay on Human respirovirus 3) was inactive. Further, the figures for the negative-log IC50 (pIC50) (in assay [2]; at Glutamate NMDA receptor) were under 3.30 and under 3.70, respectively.
`CN(Cc1ccccc1)C12CC3CC(CC(C3)O1)C2`: the outcome in the assay on Trypanosoma brucei [3] was inactive. The pIC50 in assay [2] is under 3.30; on Glutamate NMDA receptor, under 3.70.
Regarding `NNC12CC3CC(C1)CC(c1ccccc1)(C3)O2`, the pIC50 in assay [2] is under 3.30.
Consider `c1ccc(CN(Cc2ccccc2)C23CC4CC(CC(C4)O2)C3)cc1`, for which the result in the assay with Trypanosoma brucei [3] was inactive. The pIC50 in assay [2] is under 3.30; on Glutamate NMDA receptor, under 3.70.
As to `c1ccc(CCNC23CC4CC(CC(C4)O2)C3)cc1`, the outcome in the assay with Trypanosoma brucei [3] was inactive. Moreover, the pIC50 in [2] was under 3.30; on Glutamate NMDA receptor, under 3.70.
For the molecule `CC(N)C12CC3CC(CC(C3)C1)C2` (stereo not given) [RIMANTADINE], the IC90 in the assay on Trypanosoma brucei [1] amounted to 14 µM.
As for `CCC12CC3CC(C1)CC(NN)(C3)O2`, in [2], the pIC50 was under 3.30.
In the case of `CCC12CC3CC(C1)CC(N(C)Cc1ccccc1)(C3)O2`, the results for the pIC50 (in assay [2]; on Glutamate NMDA receptor) were under 3.30 and under 3.70, respectively.
Regarding `NC12CC3CC(C1)CC(C1CCCCC1)(C3)O2`, the result (in assay [4]; in the assay on Feline coronavirus; with Vaccinia virus; with Human alphaherpesvirus 2; in the assay with Punta Toro virus; in the assay on Sindbis virus) was inactive. In addition, the result (in the assay on Influenza A virus H3N2; in assay [5]; with Influenza A virus; in the assay on Influenza B virus; with Human alphaherpesvirus 1; with Coxsackievirus B4) was inactive. Besides, the outcome (in assay [6]; in the assay on Human respirovirus 3) was inactive. Besides, the results for the pIC50 (in [2]; at Glutamate NMDA receptor) were under 3.30 and 4.03, respectively.
`CN(CCc1ccccc1)C12CC3CC(CC(C3)O1)C2`: the result in the assay on Trypanosoma brucei [3] was inactive. The pIC50 in assay [2] was under 3.30; on Glutamate NMDA receptor it was under 3.70.
